Experimental data published in ChEMBL document CHEMBL2375221, “Preparation and antimalarial activity of semisynthetic lycorenine derivatives” (Eur J Med Chem, 2013).

Test system: Plasmodium falciparum
Assay: Antimalarial activity against chloroquine-sensitive Plasmodium falciparum F-32 Tanzania infected in blood assessed as decrease in parasitaemia after 48 hrs
Type: functional, organism-based
Method in brief: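 P. falciparum F-32 Tanzania (chloroquine-sensitive) grown in glucose-enriched RPMI 1640 with 10% human serum at 37 °C. After 24 h at 37 °C, the medium was replaced with fresh medium containing compound in DMSO at three concentrations (0.1, 1, 10). Incubation continued 48 h. On day three, a blood smear from each well was used to score parasitaemia versus control. IC50 was read graphically against concentration.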

IC50 | SMILES
87.6 µM | C[N+]1([O-])CCC2=C[C@H](O)[C@H]3OC(=O)c4cc5c(cc4[C@H]3[C@@H]21)OCO5 (stereo partly drawn)
42.2 µM | CN1CCC2=C[C@H](OC(=O)c3ccc(Br)cc3)[C@H]3OC(=O)c4cc5c(cc4[C@H]3[C@@H]21)OCO5
7.4 µM | COC(=O)c1cc(C(=O)OC)cc(C(=O)O[C@H]2C=C3CCN(C)[C@H]3[C@@H]3c4cc5c(cc4C(=O)O[C@@H]32)OCO5)c1
61.8 µM | CCOC(=O)O[C@H]1C=C2CCN(C)[C@H]2[C@@H]2c3cc4c(cc3C(=O)O[C@@H]21)OCO4
18.8 µM | CN1CCC2=C[C@H](O)[C@H]3NC(=O)c4cc5c(cc4[C@H]3[C@@H]21)OCO5
49.8 µM | CN1CCC2=C[C@H](OC(=O)c3cccnc3)[C@H]3OC(=O)c4cc5c(cc4[C@H]3[C@@H]21)OCO5
1.3 µM | CN1CCC2=C[C@H](OC(=O)c3ccc(C(=O)O[C@H]4C=C5CCN(C)[C@H]5[C@@H]5c6cc7c(cc6C(=O)O[C@@H]54)OCO7)cc3)[C@H]3OC(=O)c4cc5c(cc4[C@H]3[C@@H]21)OCO5
57.1 µM | CC(C)C(=O)O[C@H]1C=C2CCN(C)[C@H]2[C@@H]2c3cc4c(cc3C(=O)O[C@@H]21)OCO4
68.7 µM | CN1CC[C@@]2(O)[C@@H]1[C@@H]1c3cc4c(cc3C(=O)O[C@@H]1[C@@H](O)[C@@H]2O)OCO4
1.3 µM | CN1CCC2=C[C@H](OC(=O)c3cccc(C(=O)O[C@H]4C=C5CCN(C)[C@H]5[C@@H]5c6cc7c(cc6C(=O)O[C@@H]54)OCO7)c3)[C@H]3OC(=O)c4cc5c(cc4[C@H]3[C@@H]21)OCO5
49.4 µM | C=Cc1ccc(C(=O)O[C@H]2C=C3CCN(C)[C@H]3[C@@H]3c4cc5c(cc4C(=O)O[C@@H]32)OCO5)cc1
58.8 µM | CC(=O)O[C@H]1C=C2CCN(C)[C@H]2[C@@H]2c3cc4c(cc3C(=O)O[C@@H]21)OCO4
4 µM | CN1CCC2=C[C@H](OC(=O)CCCCC(=O)O[C@H]3C=C4CCN(C)[C@H]4[C@@H]4c5cc6c(cc5C(=O)O[C@@H]43)OCO6)[C@H]3OC(=O)c4cc5c(cc4[C@H]3[C@@H]21)OCO5
55.4 µM | C=CCCC(=O)O[C@H]1C=C2CCN(C)[C@H]2[C@@H]2c3cc4c(cc3C(=O)O[C@@H]21)OCO4
3.9 µM | CN1CCC2=C[C@H](OC(=O)c3cccc(C(=O)O[C@H]4C=C5CCN(C)[C@H]5[C@@H]5c6cc7c(cc6C(=O)O[C@@H]54)OCO7)n3)[C@H]3OC(=O)c4cc5c(cc4[C@H]3[C@@H]21)OCO5

More lines, now with the values behind:

SMILES | IC50
C[N+]1=CCC2=C[C@H](O)[C@H]3OC(=O)c4cc5c(cc4[C@H]3[C@@H]21)OCO5 | > 100 µM
C=Cc1cccc(-c2cc3c(cc2C(=O)O)OCO3)c1N(C)CC | 86.1 µM
COC(=O)c1cc2c(cc1-c1cc(OC(C)=O)cc3c1N(C)CC3)OCO2 | 70.4 µM
COc1cc2c(cc1OC)[C@@H]1[C@H](OC2=O)[C@@H](O)C=C2CCN(C)[C@H]21 | 84.5 µM
CN1CCC2=C[C@H](O)[C@H]3OC(=O)c4cc(O)c(O)cc4[C@H]3[C@@H]21 | 9.9 µM
CN1CC[C@]2(O)[C@H](Br)[C@H](O)[C@H]3OC(=O)c4cc5c(cc4[C@H]3[C@H]12)OCO5 | 58.3 µM
C=Cc1cccc(-c2cc3c(cc2C(=O)OC)OCO3)c1N(C)CCCC | 76.2 µM
CN1CC=C2C=C[C@H]3OC(=O)c4cc5c(cc4[C@H]3[C@@H]21)OCO5 | 94.1 µM
C=Cc1cccc(-c2cc3c(cc2C(=O)O)OCO3)c1N(C)C | 67.5 µM
C=Cc1cccc(-c2cc3c(cc2C(=O)OC)OCO3)c1N(C)C | 67.6 µM
CN1CCC2=C[C@H](O)[C@H]3OC(=O)c4cc5c(cc4[C@H]3[C@@H]21)OCO5 | 12.7 µM
CN1CC[C@]2(Cl)C=C[C@H]3OC(=O)c4cc5c(cc4[C@H]3[C@H]12)OCO5 | 84 µM
CN1CCC2=CC(=O)[C@H]3OC(=O)c4cc5c(cc4[C@H]3[C@@H]21)OCO5 [2-OXOHIPPEASTRINE] | 79.8 µM
CN1CC[C@]2(Br)C[C@H](O)[C@H]3OC(=O)c4cc5c(cc4[C@H]3[C@H]12)OCO5 | 58.7 µM
CN1CC[C@@H]2C[C@H](O)[C@H]3OC(=O)c4cc5c(cc4[C@H]3[C@@H]21)OCO5 | 78.8 µM
C=Cc1cccc(-c2cc3c(cc2C(=O)O)OCO3)c1N(C)CCCC | > 100 µM
C=Cc1cccc(-c2cc3c(cc2C(=O)O)OCO3)c1N(C)CCCCCCCCCCC | > 100 µM
CN1CCC2=C[C@H](O)[C@H]3OC(=O)c4cc5c(cc4[C@@]3(O)[C@@H]21)OCO5 | 60.4 µM
